Converted amounts (≈) assume the structure as drawn. *1 amine or outer side, *2 acyl side, *3 side chain or, on linkers, in order; H or OH if unused. Where a SMILES comes first, the peptide text is derived from it. Bridges are numbered along the chain shown (N, C = ends). [ ]: non-standard residue; d: D form. The star is where a group is joined. hTyr(3S-OH,4S-OH,3'-OSO3H) = N[C@H](C(=O)O)[C@H](O)[C@@H](O)c1ccc(O)c(OS(=O)(=O)O)c1; Orn(4R-OH,5R-OH) = O=C([C@H](C[C@@H](O)[C@@H](O)N[*:3])N[*:1])[*:2]; Pro(3S-OH,4S-Me) = C[C@H]1CN[C@H](C(=O)O)[C@H]1O; X1 = CCCCCOc1ccc(-c2cc(-c3ccc(C(=O)*)cc3)no2)cc1; Gln(3R-OH) = NC(=O)C[C@@H](O)[C@H](N)C(=O)O; Hyp = O=C(O)[C@@H]1C[C@@H](O)CN1
Key:
Nakaseomyces glabratus [1] = assay: Antifungal activity against Candida glabrata isolate 33609 infected in ICR/Swiss neutropenic mouse assessed as dose required for 1-log kill after 24 hrs; format: functional
Summary of the method: (§1)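 Neutropenic mice (cyclophosphamide sc 150 mg/kg day −4, 100 mg/kg day −1 and +2) infected iv by tail vein 2 h before therapy. Micafungin given ip every 24 h for 4 days at six fourfold-spaced dose levels, 0.078–80 mg/kg/24 h, 3 mice per group. Kidney CFU read at 96 h. Hill-model fit; dose giving 1 log10 below start-of-therapy burden.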

Candida albicans [2] = assay: Antifungal activity against Candida albicans isolate 98-17 infected in ICR/Swiss neutropenic mouse assessed as dose required for 1-log kill after 24 hrs; format: functional; summary of the method: as §1
Candida albicans [3] = assay: Fungistatic activity against Candida albicans isolate 580 infected in ICR/Swiss neutropenic mouse after 24 hrs; format: functional
Summary of the method: (§2)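 Neutropenic female ICR/Swiss mice received cyclophosphamide sc at 150 mg/kg on day −4, 100 mg/kg on day −1 and 100 mg/kg on day +2. Mice were infected iv via the tail vein, and ip micafungin in 0.15 M NaCl started 2 h later. Six dose levels from 0.078 to 80 mg/kg/24 h were given q24h for 4 days, 3 mice per dose. Kidney CFU were counted at 96 h. The static dose was derived from a sigmoid Emax (Hill) fit.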

[4] = Ratio of fAUC in ICR/Swiss neutropenic mouse at static dose of 3.88 mg/kg, ip after 24 hrs to MIC for Candida glabrata isolate 33616; format: functional; conditions: route intraperitoneal
Homo sapiens = species: Homo sapiens; assay: fAUC in healthy human at 100 mg/day; format: ADME, organism-based; conditions: in vivo
Candida albicans [5] = assay: Antifungal activity against Candida albicans isolate 98-17 by CLSI method; format: functional
Summary of the method: (§3)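 Broth microdilution MIC per CLSI M27-A2. Two endpoints were read against the drug-free control well: partial inhibition (M1, CLSI recommended) and complete inhibition (M2). Tests were run in duplicate on four separate occasions, and the value is the mean.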

[6] = Cmax in Candida infected ICR/Swiss neutropenic mouse at 5 mg/kg, ip; format: ADME, organism-based; parameters: dose 5 mg/kg, route intraperitoneal; conditions: in vivo
Summary of the method: (§4)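 Single intraperitoneal micafungin doses (80, 20, 5 mg/kg in 0.2 ml, 0.15 M NaCl) given to infected neutropenic mice. Serum was taken from 3 mice per time point at 1, 2, 4, 6, 8, 12, 24 and 48 h. Drug was measured by microbiologic assay with C. albicans K1 (LLOQ 0.12 μg/ml). Noncompartmental analysis; half-life by nonlinear least squares; AUC by trapezoidal rule.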

Nakaseomyces glabratus [7] = assay: Antifungal activity against Candida glabrata isolate 570 by CLSI method; format: functional; summary of the method: as §3
[8] = Ratio of fAUC in ICR/Swiss neutropenic mouse at static dose of 2.53 mg/kg, ip after 24 hrs to MIC for Candida albicans isolate 98-17; format: functional; conditions: route intraperitoneal
[9] = Ratio of fAUC in ICR/Swiss neutropenic mouse at 1-Log kill dose of 2.0 mg/kg, ip after 24 hrs to MIC for Candida glabrata isolate 5376; format: functional; conditions: route intraperitoneal
[10] = AUC in healthy human at 100 mg/day; format: ADME, organism-based; conditions: plasma
[11] = Ratio of fAUC in ICR/Swiss neutropenic mouse at static dose of 2.84 mg/kg, ip after 24 hrs to MIC for Candida albicans isolate 98-210; format: functional; conditions: route intraperitoneal
[12] = Ratio of AUC in ICR/Swiss neutropenic mouse at static dose of 0.41 mg/kg, ip after 24 hrs to MIC for Candida glabrata isolate 33609; format: functional; conditions: route intraperitoneal
Candida albicans [13] = assay: Antifungal activity against Candida albicans isolate 580 by CLSI method; format: functional; summary of the method: as §3
[14] = Ratio of AUC in ICR/Swiss neutropenic mouse at 1-Log kill dose of 4.60 mg/kg, ip after 24 hrs to MIC for Candida albicans isolate 98-17; format: functional; conditions: dose 4.6 mg/kg; route intraperitoneal
[15] = Ratio of fAUC in ICR/Swiss neutropenic mouse at static dose of 0.06 mg/kg, ip after 24 hrs to MIC for Candida glabrata isolate 32930; format: functional; conditions: route intraperitoneal
[16] = AUC (0 to infinity) in Candida infected ICR/Swiss neutropenic mouse at 80 mg/kg, ip; format: ADME, organism-based; parameters: time infinity, dose 80 mg/kg, route intraperitoneal; conditions: plasma; summary of the method: as §4
[17] = Ratio of AUC in ICR/Swiss neutropenic mouse at 1-Log kill dose of 1.69 mg/kg, ip after 24 hrs to MIC for Candida glabrata isolate 32930; format: functional; conditions: route intraperitoneal
[18] = Cmax in Candida infected ICR/Swiss neutropenic mouse at 80 mg/kg, ip; format: ADME, organism-based; parameters: dose 80 mg/kg, route intraperitoneal; conditions: in vivo; summary of the method: as §4
Nakaseomyces glabratus [19] = assay: Antifungal activity against Candida glabrata isolate 37661 infected in ICR/Swiss neutropenic mouse assessed as dose required for 1-log kill after 24 hrs; format: functional; summary of the method: as §1
Candida albicans [20] = assay: Fungistatic activity against Candida albicans isolate K1 infected in ICR/Swiss neutropenic mouse after 24 hrs; format: functional; summary of the method: as §2
[21] = Ratio of AUC in ICR/Swiss neutropenic mouse at 1-Log kill dose of 1.40 mg/kg, ip after 24 hrs to MIC for Candida glabrata isolate 33609; format: functional; conditions: dose 1.4 mg/kg; route intraperitoneal
[22] = Ratio of AUC in ICR/Swiss neutropenic mouse at static dose of 2.4 mg/kg, ip after 24 hrs to MIC for Candida glabrata isolate 35315; format: functional; conditions: route intraperitoneal
[23] = Half life in Candida infected ICR/Swiss neutropenic mouse at 5 mg/kg, ip; format: ADME, organism-based; parameters: dose 5 mg/kg, route intraperitoneal; conditions: in vivo; summary of the method: as §4
Nakaseomyces glabratus [24] = assay: Antifungal activity against Candida glabrata isolate 32930 by CLSI method; format: functional; summary of the method: as §3
[25] = Ratio of fAUC in ICR/Swiss neutropenic mouse at 1-Log kill dose of 10.4 mg/kg, ip after 24 hrs to MIC for Candida albicans isolate 98-210; format: functional; conditions: route intraperitoneal
[26] = Ratio of AUC in ICR/Swiss neutropenic mouse at static dose of 2.53 mg/kg, ip after 24 hrs to MIC for Candida albicans isolate 98-17; format: functional; conditions: route intraperitoneal
[27] = Ratio of fAUC in ICR/Swiss neutropenic mouse at static dose of 0.41 mg/kg, ip after 24 hrs to MIC for Candida glabrata isolate 33609; format: functional; conditions: route intraperitoneal
Nakaseomyces glabratus [28] = assay: Antifungal activity against Candida glabrata isolate 37661 by CLSI method; format: functional
Summary of the method: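 Broth microdilution per CLSI M27-A2. The MIC was read at partial inhibition (M1) and at complete inhibition (M2) against the drug-free control. Done in duplicate on four separate occasions and reported as the mean.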

Nakaseomyces glabratus [29] = assay: Fungistatic activity against Candida glabrata isolate 513 infected in ICR/Swiss neutropenic mouse after 24 hrs; format: functional; summary of the method: as §2
[30] = Ratio of AUC in ICR/Swiss neutropenic mouse at static dose of 3.76 mg/kg, ip after 24 hrs to MIC for Candida glabrata isolate 570; format: functional; conditions: route intraperitoneal
Nakaseomyces glabratus [31] = assay: Antifungal activity against Candida glabrata isolate 33616 infected in ICR/Swiss neutropenic mouse assessed as dose required for 1-log kill after 24 hrs; format: functional; summary of the method: as §1
[32] = Ratio of fAUC in ICR/Swiss neutropenic mouse at static dose of 1.34 mg/kg, ip after 24 hrs to MIC for Candida glabrata isolate 513; format: functional; conditions: route intraperitoneal
Candida albicans [33] = assay: Antifungal activity against Candida albicans isolate 98-210 infected in ICR/Swiss neutropenic mouse assessed as dose required for 1-log kill after 24 hrs; format: functional; summary of the method: as §1

CCCCCOc1ccc(-c2cc(-c3ccc(C(=O)N[C@H]4C[C@@H](O)[C@@H](O)NC(=O)[C@@H]5[C@@H](O)[C@@H](C)CN5C(=O)[C@H]([C@H](O)CC(N)=O)NC(=O)[C@H]([C@H](O)[C@@H](O)c5ccc(O)c(OS(=O)(=O)O)c5)NC(=O)[C@@H]5C[C@@H](O)CN5C(=O)[C@H]([C@@H](C)O)NC4=O)cc3)no2)cc1 [MICAFUNGIN] (X1-[Orn(4R-OH,5R-OH)]T[Hyp][hTyr(3S-OH,4S-OH,3'-OSO3H)][Gln(3R-OH)][Pro(3S-OH,4S-Me)]; lactam 1-C)
Activity (Nakaseomyces glabratus [1]): 1.4 mg/kg | Activity (Candida albicans [2]): 4.6 mg/kg | Activity (Candida albicans [3]): 1.98 mg/kg | fAUC/MIC [4]: 1.1 | fAUC (Homo sapiens): 0.32 mg·h/L | MIC (Candida albicans [5]): 0.06 µg/mL (≈ 0.0472 µM) | MIC50 (Candida albicans [5]): 0.03 µg/mL (≈ 0.0236 µM) | Cmax [6]: 7000 ng/mL | MIC (Nakaseomyces glabratus [7]): 0.03 µg/mL (≈ 0.0236 µM) | MIC50 (Nakaseomyces glabratus [7]): 0.016 µg/mL (≈ 0.0126 µM) | fAUC/MIC [8]: 5.9 | fAUC/MIC [9]: 19.7 | AUC [10]: 126 µg·h/mL | fAUC/MIC [11]: 13 | RatioAUC/MIC [12]: 753 | MIC (Candida albicans [13]): 0.016 µg/mL (≈ 0.0126 µM) | MIC50 (Candida albicans [13]): 8 ng/mL (≈ 0.0063 µM) | RatioAUC/MIC [14]: 4233 | fAUC/MIC [15]: 0.5 | AUC(0-inf) [16]: 1400 µg·h/mL | RatioAUC/MIC [17]: 3107 | Cmax [18]: 53 µg/mL | Activity (Nakaseomyces glabratus [19]): 20.6 mg/kg | Activity (Candida albicans [20]): 2.84 mg/kg | RatioAUC/MIC [21]: 2600 | RatioAUC/MIC [22]: 1103 | half-life [23]: 450 min | MIC (Nakaseomyces glabratus [24]): 0.016 µg/mL (≈ 0.0126 µM) | MIC50 (Nakaseomyces glabratus [24]): 8 ng/mL (≈ 0.0063 µM) | fAUC/MIC [25]: 46 | RatioAUC/MIC [26]: 2333 | fAUC/MIC [27]: 1.9 | MIC (Nakaseomyces glabratus [28]): 0.25 µg/mL (≈ 0.197 µM) | MIC50 (Nakaseomyces glabratus [28]): 0.25 µg/mL (≈ 0.197 µM) | Activity (Nakaseomyces glabratus [29]): 1.34 mg/kg | RatioAUC/MIC [30]: 6933 | Activity (Nakaseomyces glabratus [31]): 7.89 mg/kg | fAUC/MIC [32]: 6.2 | Activity (Candida albicans [33]): 10.4 mg/kg

Source: ChEMBL document CHEMBL1275496, “In vivo pharmacodynamic target investigation for micafungin against Candida albicans and C. glabrata in a neutropenic murine candidiasis model” (Antimicrob Agents Chemother, 2008)
